Experimental data taken from ChEMBL document CHEMBL4665779, “Novel 2-Substituted 3-Hydroxy-1,6-dimethylpyridin-4(1H)-ones as Dual-Acting Biofilm Inhibitors of Pseudomonas aeruginosa” (J Med Chem, 2020).
Calls of active or inactive are those of the source. The rule behind the calls is not given here.

Assays:
[1] = Growth inhibition of Pseudomonas aeruginosa PAO1 at 512 uM by CLSI-based broth microdilution method
How it was run: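 Broth microdilution following CLSI standards: two-fold serial dilutions were made in Mueller-Hinton broth and inoculated with P. aeruginosa to a final OD600 of 0.05. The top final concentration is printed as […].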

Pseudomonas aeruginosa = assay: Antibiofilm activity against Pseudomonas aeruginosa PAO1 assessed as inhibition of biofilm formation after 18 hrs by crystal violet staining based assay; assay type: functional, organism-based; details: PAO1, 18 h
L02 = assay: Cytotoxicity against human L02 cells assessed as reduction in cell viability at 1.25 to 100 uM after 16 hrs by MTT assay; assay type: cell-based; details: l02, 16 h, dose 1.25-100 µM
How it was run: (§1)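 MTT assay on Vero or LO2 cells seeded at 5000–15000 cells/well for 16 h, then washed with PBS. Compound (0–100 μM) added in DMEM for 16 h at 37 °C, 5% CO2. MTT added for 3 h, formazan dissolved in DMSO with shaking, OD570 read. Triplicate, mean ± SD.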

[2] = tested on: Pseudomonas aeruginosa PAO1; assay: Induction of iron chelation in Pseudomonas aeruginosa PAO1 assessed as increase in iron deficiency by measuring change in total ferric ion concentration at 20 uM by inductively coupled plasma mass spectrometry (reference value: 1.91 +/- 0.8 uM)
[3] = Metal chelating activity assessed as negative logarithm of total free ferric ion concentration in a solution at 60 uM measured after 48 hrs in presence of CP645 probe and Fe-NTA by fluorescence spectrophotometry analysis
[4] = tested on: Pseudomonas aeruginosa PAO1; assay: Induction of iron chelation in Pseudomonas aeruginosa PAO1 assessed as increase in intracellular pyochelin level at 1.25 to 20 uM in presence of 10 uM FeCl3 by fluorescence microplate reader assay; assay type: cell-based; details: dose microM 1.25-20
[5] = tested on: Pseudomonas aeruginosa PAO1; assay: Induction of iron chelation in Pseudomonas aeruginosa PAO1 assessed as increase in intracellular pyoverdin level at 1.25 to 20 uM in presence of 10 uM FeCl3 by fluorescence microplate reader assay; assay type: cell-based; details: dose microM 1.25-20
Vero = assay: Cytotoxicity against African green monkey Vero cells assessed as reduction in cell viability at 1.25 to 100 uM after 16 hrs by MTT assay; assay type: cell-based; details: chlorocebus sabaeus, dose 1.25-100 µM; how it was run: as §1

Row | SMILES | growth inhibition (GI) [1] | IC50 (Pseudomonas aeruginosa) [µM] | further results
1 | COc1cccc(C(=O)NCc2c(O)c(=O)cc(C)n2C)c1 | Non-Toxic | > 100 | –
2 | Cc1cc(=O)c(O)c(CNS(=O)(=O)c2ccc(F)cc2)n1C | Non-Toxic | > 100 | –
3 | Cc1cc(=O)c(O)c(CNCC2CN(Cc3ccc(F)cc3)CCO2)n1C (centres undefined) | Non-Toxic | > 100 | –
4 | Cc1cc(=O)c(O)c(CNC(=O)c2ccc(C(F)(F)F)cc2)n1C | Non-Toxic | 61.1 | –
5 | CCCCNCc1c(O)c(=O)cc(C)n1C | Non-Toxic | 52.5 | –
6 | Cc1cc(=O)c(O)c(CNC(=O)c2ccnc(C(F)(F)F)c2)n1C | Non-Toxic | > 100 | –
7 | COc1ccc(CCCC(=O)NCc2c(O)c(=O)cc(C)n2C)cc1 | Non-Toxic | > 100 | –
8 | Cc1cc(=O)c(O)c(CNS(=O)(=O)c2cccc3c2NCCC3)n1C | Non-Toxic | 35.3 | –
9 | Cc1cc(=O)c(O)c(CNC(=O)c2ccccc2)n1C | Non-Toxic | 41.7 | –
10 | CCCC(=O)NCc1c(O)c(=O)cc(C)n1C | Non-Toxic | 45.1 | –
11 | Cc1cc(=O)c(O)c(CNC(C)C)n1C | Non-Toxic | 24.5 | –
12 | Cc1cc(=O)c(O)c(CNC(=O)C2CCCCC2)n1C | Non-Toxic | 63.4 | –
13 | CCCCCCCC(=O)NCc1c(O)c(=O)cc(C)n1C | Non-Toxic | > 100 | –
14 | COc1ccc(CCC(=O)NCc2c(O)c(=O)cc(C)n2C)cc1 | Non-Toxic | 59.1 | –
15 | Cc1cc(=O)c(O)c(CNC(=O)c2ccncc2)n1C | Non-Toxic | > 100 | –
16 | COc1ccc(C(=O)NCc2c(O)c(=O)cc(C)n2C)cc1 | Non-Toxic | 38.4 | –
17 | Cc1cc(=O)c(O)c(CNS(=O)(=O)c2ccc(C(C)(C)C)cc2)n1C | Non-Toxic | 51.6 | –
18 | COc1cccc(NCc2c(O)c(=O)cc(C)n2C)c1 | Non-Toxic | > 100 | –
19 | Cc1cc(=O)c(O)c(CNC(=O)CC2CCCCC2)n1C | Non-Toxic | 46.8 | –
20 | Cc1cc(=O)c(O)c(CNC(=O)C2CC2)n1C | Non-Toxic | > 100 | –
21 | Cc1cc(=O)c(O)c(CNC(=O)Cc2ccc(Cl)cc2)n1C | Non-Toxic | > 100 | –

Row | SMILES | growth inhibition (GI) [1] | IC50 (Pseudomonas aeruginosa) [µM] | further results
22 | Cc1ccc(S(=O)(=O)NCc2c(O)c(=O)cc(C)n2C)cc1 | Non-Toxic | 59.3 | –
23 | Cc1cc(=O)c(O)c(CNS(=O)(=O)c2ccccc2)n1C | Non-Toxic | > 100 | –
24 | COc1ccc(S(=O)(=O)NCc2c(O)c(=O)cc(C)n2C)cc1 | Non-Toxic | > 100 | –
25 | Cc1cc(=O)c(O)c(CNC(=O)c2cccc3ccccc23)n1C | Non-Toxic | 75.6 | –
26 | Cc1cc(=O)c(O)c(CNC(=O)Cc2ccc(F)cc2)n1C | Non-Toxic | 55 | –
27 | Cc1cc(=O)c(O)c(CNC2CCCC2)n1C | Non-Toxic | 14.9 | –
28 | CCCCCCCCCC(=O)CC(=O)NCc1c(O)c(=O)cc(C)n1C | Non-Toxic | > 100 | –
29 | CCCCCNCc1c(O)c(=O)cc(C)n1C | Non-Toxic | > 100 | –
30 | Cc1cc(=O)c(O)c(CNC(=O)Cc2ccccc2)n1C | Non-Toxic | 28.1 | –
31 | COc1ccccc1C(=O)NCc1c(O)c(=O)cc(C)n1C | Non-Toxic | 69.7 | –
32 | Cc1cc(=O)c(O)c(CNC2CCN(C)CC2)n1C | Non-Toxic | 35 | –
33 | Cc1cc(=O)c(O)c(CNCCCN2CCN(C)CC2)n1C | Non-Toxic | 16.9 | –
34 | Cc1c(O)c(=O)ccn1C [DEFERIPRONE] | – | > 100 | Activity (L02): Non-Toxic; Activity [2]: 1.23 µM; log(activity) [3]: -20.8; Activity [4]: Active; Activity [5]: inactive; Activity (Vero): Non-Toxic
35 | Cc1cc(=O)c(O)c(CNC(=O)c2ccc(F)cc2)n1C | Non-Toxic | > 100 | –
36 | CCCCC(=O)NCc1c(O)c(=O)cc(C)n1C | Non-Toxic | 56.9 | –
37 | CCCCCC(=O)NCc1c(O)c(=O)cc(C)n1C | Non-Toxic | 57.9 | –
38 | Cc1cc(=O)c(O)c(CNC(=O)C2CCC2)n1C | Non-Toxic | 64.1 | –
39 | COc1ccc(CC(=O)NCc2c(O)c(=O)cc(C)n2C)cc1 | Non-Toxic | 65.5 | –
40 | Cc1cc(=O)c(O)c(CNS(=O)(=O)c2ccc(-c3ccccc3)cc2)n1C | Non-Toxic | > 100 | –
41 | Cc1cc(=O)c(O)c(CNC(=O)C2CCCC2)n1C | Non-Toxic | 65.1 | –
42 | Cc1cc(=O)c(O)c(CNC(=O)C2CCCO2)n1C (centres undefined) | Non-Toxic | 26.5 | –
